Legend:
[1] = tested on: Plasmodium vinckei; assay: Antimalarial activity against Plasmodium vinckei 279BY infected in Swiss mice (Mus musculus) assessed as reduction in parasitemia at 5 mg/kg, intraperitoneally; type: functional; design: scale not given: the % may be the effect or the level left; conditions: route intraperitoneal
Outline: (§1)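 Female Swiss mice infected with P. vinckei petteri 279BY on day 0. Dosing once daily on days 1–4 post infection, ip or po as given in each line, n = 3 per dose. Parasitemia measured on day 5 and expressed as decrease relative to untreated control. ED50 derived from the dose series.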

[2] = tested on: Plasmodium vinckei; assay: Antimalarial activity against Plasmodium vinckei 279BY infected in Swiss mice (Mus musculus) dosed perorally for 4 consecutive days; type: functional; conditions: ip, in the assay text read “dosed intraperitoneally” for “dosed perorally”; outline: as §1
[3] = tested on: Plasmodium falciparum; assay: Antimalarial activity against Plasmodium falciparum; type: functional, organism-based
Outline: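 Chloroquine-sensitive Nigerian strain of P. falciparum; inhibition of in vitro growth; IC50 taken as the mean of at least two independent experiments, each run in duplicate.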

[4] = tested on: Plasmodium vinckei; assay: Antimalarial activity against Plasmodium vinckei 279BY infected in Swiss mice (Mus musculus) assessed as reduction in parasitemia at 180 mg/kg, po; type: functional; design: scale not given: the % may be the effect or the level left; outline: as §1

SMILES	Activity [1] [%]	ED50 [2] [mg/kg]	IC50 [3] [nM]	Activity [4] [%]
COc1ccc(C(=N)NCCCCCCCCCCCCNC(=N)c2ccc(OC)c(OC)c2)cc1OC.Cl.Cl	40	> 5	6.7	–
COc1cccc(C(=N)NCCCCCCCCCCCCNC(=N)c2cccc(OC)c2)c1.Cl.Cl	–	5	6.6	42
COc1cc(OC)cc(C(=N)NCCCCCCCCCCCCNC(=N)c2cc(OC)cc(OC)c2)c1.Cl.Cl	–	5	39	20
Cl.Cl.N=C(NCCCCCCCCCCCCNC(=N)c1ccc(N)cc1)c1ccc(N)cc1	–	2.2	14	58
Cc1ccc(C(=N)NCCCCCCCCCCCCNC(=N)c2ccc(C)cc2)cc1.Cl.Cl	–	3.1	10	–
CC(=N)NCCCCCCCCCCCCNC(C)=N.Cl.Cl	–	3.1	–	–
CCC(=N)NCCCCCCCCCCCCNC(=N)CC.Cl.Cl	–	> 10	18	–
CC(C)C(=N)NCCCCCCCCCCCCNC(=N)C(C)C.Cl.Cl	–	7	10.2	–
Cl.Cl.N=C(NCCCCCCCCCCCCNC(=N)C1CC1)C1CC1	–	5	16	–
Cl.Cl.NC(=O)NCCCCCCCCCCCCNC(N)=O	–	8.5	9.15	–
N=C(NCCCCCCCCCCCCNC(=N)c1ccco1)c1ccco1	–	–	715	–
N=C(NCCCCCCCCCCCCNC(=N)c1ccc(C(F)(F)F)cc1)c1ccc(C(F)(F)F)cc1	–	–	455	–
N=C(NCCCCCCCCCCCCNC(=N)c1ccc([N+](=O)[O-])cc1)c1ccc([N+](=O)[O-])cc1	–	–	520	–
COc1ccc(C(=N)NCCCCCCCCCCCCNC(=N)c2ccc(OC)cc2)cc1.Cl.Cl	–	> 20	26.5	–
COc1ccccc1C(=N)NCCCCCCCCCCCCNC(=N)c1ccccc1OC.Cl.Cl	–	12	24.5	–
Cl.Cl.N=C(NCCCCCCCCCCCCNC(=N)c1ccc2c(c1)OCO2)c1ccc2c(c1)OCO2	–	12	55.5	–
Cl.Cl.N=C(NCCCCCCCCCCCCNC(=N)c1ccccc1)c1ccccc1	–	> 10	13.5	–

Reference: ChEMBL document CHEMBL1255542, “Reverse-benzamidine antimalarial agents: design, synthesis, and biological evaluation” (Bioorg Med Chem Lett, 2010)
